According to the M2OR odorant receptor database:

Key:
Details in all cases: stereoisomer not certain
UniProt Q8VGC6 = biological target: T1, UniProt Q8VGC6
T1 sequence (whole entry): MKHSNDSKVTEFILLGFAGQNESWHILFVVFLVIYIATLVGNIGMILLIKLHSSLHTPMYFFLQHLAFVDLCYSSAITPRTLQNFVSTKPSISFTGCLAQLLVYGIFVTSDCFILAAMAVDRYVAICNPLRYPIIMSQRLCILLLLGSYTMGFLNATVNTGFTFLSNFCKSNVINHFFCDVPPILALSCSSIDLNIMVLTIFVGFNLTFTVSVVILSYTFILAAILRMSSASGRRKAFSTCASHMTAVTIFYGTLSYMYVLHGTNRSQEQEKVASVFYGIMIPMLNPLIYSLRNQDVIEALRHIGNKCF
Method in brief: (§1)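 Each entry records the cell line, G-protein, co-transfected protein and tags used. Methods varied with the source, often transient luciferase assays in mammalian cell lines. A receptor–molecule pair is called responsive (active) if the original authors judged its signal statistically different from baseline and non-responsive (inactive) otherwise.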

UniProt Q8VGJ3 = biological target: T2, UniProt Q8VGJ3
T2 sequence (whole entry): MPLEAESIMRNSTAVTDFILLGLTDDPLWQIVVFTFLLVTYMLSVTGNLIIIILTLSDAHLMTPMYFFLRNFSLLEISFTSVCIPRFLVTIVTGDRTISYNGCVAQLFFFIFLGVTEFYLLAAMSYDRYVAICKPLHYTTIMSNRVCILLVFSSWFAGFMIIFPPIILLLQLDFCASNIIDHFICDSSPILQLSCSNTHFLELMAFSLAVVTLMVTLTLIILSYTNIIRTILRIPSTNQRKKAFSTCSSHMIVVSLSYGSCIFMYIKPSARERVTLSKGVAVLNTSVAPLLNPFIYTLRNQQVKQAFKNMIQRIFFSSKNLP
Method in brief: as §1

UniProt Q8VGL0 = biological target: T3, UniProt Q8VGL0
T3 sequence (whole entry): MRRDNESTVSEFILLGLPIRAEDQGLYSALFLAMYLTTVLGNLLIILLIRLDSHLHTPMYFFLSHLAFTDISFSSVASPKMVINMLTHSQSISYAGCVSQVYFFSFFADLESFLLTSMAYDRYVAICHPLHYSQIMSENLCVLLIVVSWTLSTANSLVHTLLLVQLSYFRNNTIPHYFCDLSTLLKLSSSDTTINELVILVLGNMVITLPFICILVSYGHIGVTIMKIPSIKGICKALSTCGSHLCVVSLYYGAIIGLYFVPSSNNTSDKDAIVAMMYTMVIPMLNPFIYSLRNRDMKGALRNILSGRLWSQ
Method in brief: as §1

UniProt Q8VGU3 = biological target: T4, UniProt Q8VGU3
T4 sequence (whole entry): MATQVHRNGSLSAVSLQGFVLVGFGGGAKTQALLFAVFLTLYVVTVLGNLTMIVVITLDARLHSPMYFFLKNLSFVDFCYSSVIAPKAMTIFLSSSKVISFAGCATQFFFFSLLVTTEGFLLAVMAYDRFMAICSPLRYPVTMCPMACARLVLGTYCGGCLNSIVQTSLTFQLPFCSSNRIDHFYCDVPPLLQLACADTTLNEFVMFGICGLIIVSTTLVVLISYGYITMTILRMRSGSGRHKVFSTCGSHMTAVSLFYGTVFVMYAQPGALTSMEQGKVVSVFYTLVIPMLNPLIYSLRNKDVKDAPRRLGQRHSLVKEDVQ
Method in brief: as §1

UniProt Q8VGV7 = biological target: T5, UniProt Q8VGV7
T5 sequence (whole entry): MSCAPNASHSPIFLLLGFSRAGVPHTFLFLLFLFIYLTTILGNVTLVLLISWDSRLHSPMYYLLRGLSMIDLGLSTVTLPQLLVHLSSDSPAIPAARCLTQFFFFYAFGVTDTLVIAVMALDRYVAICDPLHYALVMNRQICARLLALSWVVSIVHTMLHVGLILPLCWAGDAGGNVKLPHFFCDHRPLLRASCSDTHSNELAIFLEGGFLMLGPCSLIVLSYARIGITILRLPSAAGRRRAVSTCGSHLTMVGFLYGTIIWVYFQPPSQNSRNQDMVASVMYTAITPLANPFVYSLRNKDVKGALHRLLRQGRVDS
Method in brief: as §1

UniProt Q8VGW5 = biological target: T6, UniProt Q8VGW5
T6 sequence (whole entry): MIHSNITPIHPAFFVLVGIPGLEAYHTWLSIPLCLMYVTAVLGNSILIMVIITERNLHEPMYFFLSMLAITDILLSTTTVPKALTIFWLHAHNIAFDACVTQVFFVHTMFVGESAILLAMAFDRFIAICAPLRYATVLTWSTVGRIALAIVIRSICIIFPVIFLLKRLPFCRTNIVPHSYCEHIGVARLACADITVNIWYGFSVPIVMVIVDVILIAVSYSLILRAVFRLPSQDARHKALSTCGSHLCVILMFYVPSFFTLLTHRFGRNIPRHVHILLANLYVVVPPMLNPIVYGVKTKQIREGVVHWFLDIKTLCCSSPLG
Method in brief: as §1

UniProt Q8VGX3 = biological target: T7, UniProt Q8VGX3
T7 sequence (whole entry): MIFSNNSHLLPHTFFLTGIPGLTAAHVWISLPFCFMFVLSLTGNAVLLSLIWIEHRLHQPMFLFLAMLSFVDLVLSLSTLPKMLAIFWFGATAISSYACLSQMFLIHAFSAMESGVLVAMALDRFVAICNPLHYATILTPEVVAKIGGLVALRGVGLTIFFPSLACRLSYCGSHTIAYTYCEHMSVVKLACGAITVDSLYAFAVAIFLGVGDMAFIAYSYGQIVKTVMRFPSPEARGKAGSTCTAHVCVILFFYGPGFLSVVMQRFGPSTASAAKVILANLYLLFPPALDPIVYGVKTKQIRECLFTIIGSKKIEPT
Method in brief: as §1

UniProt Q8VGX5 = biological target: T8, UniProt Q8VGX5
T8 sequence (whole entry): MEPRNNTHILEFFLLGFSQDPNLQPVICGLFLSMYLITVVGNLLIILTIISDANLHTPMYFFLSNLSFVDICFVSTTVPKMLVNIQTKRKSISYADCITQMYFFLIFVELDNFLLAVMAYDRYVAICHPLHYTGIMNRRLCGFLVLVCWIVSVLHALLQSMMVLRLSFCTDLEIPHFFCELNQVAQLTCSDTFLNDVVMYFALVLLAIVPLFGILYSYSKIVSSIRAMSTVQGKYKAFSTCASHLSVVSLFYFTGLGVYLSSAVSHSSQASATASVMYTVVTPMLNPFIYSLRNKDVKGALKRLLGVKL
Method in brief: as §1

UniProt Q8VGD7 = biological target: T9, UniProt Q8VGD7
T9 sequence (whole entry): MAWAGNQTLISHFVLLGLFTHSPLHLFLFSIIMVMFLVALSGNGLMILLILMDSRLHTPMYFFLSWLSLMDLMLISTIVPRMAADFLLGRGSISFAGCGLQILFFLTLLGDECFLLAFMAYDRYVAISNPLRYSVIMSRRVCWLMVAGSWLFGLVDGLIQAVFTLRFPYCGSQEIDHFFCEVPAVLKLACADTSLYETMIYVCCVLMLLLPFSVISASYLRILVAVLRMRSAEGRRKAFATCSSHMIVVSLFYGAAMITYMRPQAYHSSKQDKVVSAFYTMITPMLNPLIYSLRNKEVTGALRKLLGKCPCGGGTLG
Method in brief: as §1

UniProt Q8VGH1 = biological target: T10, UniProt Q8VGH1
T10 sequence (whole entry): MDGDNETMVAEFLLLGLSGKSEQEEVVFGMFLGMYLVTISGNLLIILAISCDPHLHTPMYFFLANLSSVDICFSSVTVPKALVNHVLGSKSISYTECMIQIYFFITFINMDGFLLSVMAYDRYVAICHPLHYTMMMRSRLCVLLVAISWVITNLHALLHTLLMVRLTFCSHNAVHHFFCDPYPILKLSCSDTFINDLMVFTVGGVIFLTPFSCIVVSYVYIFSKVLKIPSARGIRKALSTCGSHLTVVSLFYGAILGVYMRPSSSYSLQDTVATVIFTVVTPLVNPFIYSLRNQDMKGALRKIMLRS
Method in brief: as §1

UniProt Q8VGJ1 = biological target: T11, UniProt Q8VGJ1
T11 sequence (whole entry): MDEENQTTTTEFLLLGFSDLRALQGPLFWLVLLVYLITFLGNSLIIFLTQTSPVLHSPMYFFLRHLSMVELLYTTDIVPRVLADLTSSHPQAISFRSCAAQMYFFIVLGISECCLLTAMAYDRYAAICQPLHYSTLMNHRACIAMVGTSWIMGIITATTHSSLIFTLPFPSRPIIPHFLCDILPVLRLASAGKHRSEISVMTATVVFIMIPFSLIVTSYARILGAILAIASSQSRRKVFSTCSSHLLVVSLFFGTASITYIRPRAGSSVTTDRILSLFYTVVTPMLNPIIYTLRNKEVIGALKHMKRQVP
Method in brief: as §1

UniProt Q8VGJ5 = biological target: T12, UniProt Q8VGJ5
T12 sequence (whole entry): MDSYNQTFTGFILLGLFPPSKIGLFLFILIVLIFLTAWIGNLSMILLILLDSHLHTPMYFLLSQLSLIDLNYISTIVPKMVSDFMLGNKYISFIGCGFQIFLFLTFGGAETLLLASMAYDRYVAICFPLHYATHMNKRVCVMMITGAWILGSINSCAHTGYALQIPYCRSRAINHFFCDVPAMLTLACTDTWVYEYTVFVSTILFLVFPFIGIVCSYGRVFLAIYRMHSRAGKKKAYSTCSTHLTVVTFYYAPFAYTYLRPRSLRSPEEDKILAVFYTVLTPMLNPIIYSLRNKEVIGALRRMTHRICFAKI
Method in brief: as §1

UniProt Q8VGL7 = biological target: T13, UniProt Q8VGL7
T13 sequence (whole entry): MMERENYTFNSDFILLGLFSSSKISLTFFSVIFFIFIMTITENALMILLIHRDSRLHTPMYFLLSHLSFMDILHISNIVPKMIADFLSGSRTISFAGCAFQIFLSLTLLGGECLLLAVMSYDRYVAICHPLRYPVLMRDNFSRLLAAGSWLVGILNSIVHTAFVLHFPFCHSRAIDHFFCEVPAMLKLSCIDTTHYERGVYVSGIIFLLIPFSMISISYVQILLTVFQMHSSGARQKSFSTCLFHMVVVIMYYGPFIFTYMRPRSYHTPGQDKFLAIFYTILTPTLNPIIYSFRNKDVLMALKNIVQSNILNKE
Method in brief: as §1

UniProt Q8VGM2 = biological target: T14, UniProt Q8VGM2
T14 sequence (whole entry): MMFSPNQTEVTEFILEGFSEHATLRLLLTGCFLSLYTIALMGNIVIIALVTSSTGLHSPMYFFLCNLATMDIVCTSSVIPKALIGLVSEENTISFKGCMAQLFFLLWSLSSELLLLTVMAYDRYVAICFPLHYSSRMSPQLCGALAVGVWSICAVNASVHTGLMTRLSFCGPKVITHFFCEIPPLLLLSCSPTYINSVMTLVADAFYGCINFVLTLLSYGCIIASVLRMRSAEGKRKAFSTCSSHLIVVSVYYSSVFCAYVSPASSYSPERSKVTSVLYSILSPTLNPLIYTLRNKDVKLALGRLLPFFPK
Method in brief: as §1

UniProt Q8VGP6 = biological target: T15, UniProt Q8VGP6
T15 sequence (whole entry): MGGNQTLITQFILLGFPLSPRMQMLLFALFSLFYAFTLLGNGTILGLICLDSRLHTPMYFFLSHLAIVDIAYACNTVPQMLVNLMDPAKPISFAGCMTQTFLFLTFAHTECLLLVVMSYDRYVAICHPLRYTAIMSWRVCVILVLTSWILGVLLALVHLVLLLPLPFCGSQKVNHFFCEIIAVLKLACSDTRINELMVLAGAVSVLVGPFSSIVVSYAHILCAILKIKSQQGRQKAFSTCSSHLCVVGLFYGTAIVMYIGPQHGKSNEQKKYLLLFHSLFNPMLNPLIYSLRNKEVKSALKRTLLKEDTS
Method in brief: as §1

UniProt Q8VGQ3 = biological target: T16, UniProt Q8VGQ3
T16 sequence (whole entry): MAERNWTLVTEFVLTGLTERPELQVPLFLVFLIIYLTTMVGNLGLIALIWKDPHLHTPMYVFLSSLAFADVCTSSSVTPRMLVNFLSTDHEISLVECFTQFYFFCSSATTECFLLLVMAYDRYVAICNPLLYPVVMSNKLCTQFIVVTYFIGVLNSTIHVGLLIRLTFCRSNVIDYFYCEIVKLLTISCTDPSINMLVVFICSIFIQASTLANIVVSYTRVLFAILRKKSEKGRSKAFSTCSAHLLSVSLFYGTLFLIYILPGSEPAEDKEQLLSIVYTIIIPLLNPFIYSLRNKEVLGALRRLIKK
Method in brief: as §1

UniProt Q8VGT4 = biological target: T17, UniProt Q8VGT4
T17 sequence (whole entry): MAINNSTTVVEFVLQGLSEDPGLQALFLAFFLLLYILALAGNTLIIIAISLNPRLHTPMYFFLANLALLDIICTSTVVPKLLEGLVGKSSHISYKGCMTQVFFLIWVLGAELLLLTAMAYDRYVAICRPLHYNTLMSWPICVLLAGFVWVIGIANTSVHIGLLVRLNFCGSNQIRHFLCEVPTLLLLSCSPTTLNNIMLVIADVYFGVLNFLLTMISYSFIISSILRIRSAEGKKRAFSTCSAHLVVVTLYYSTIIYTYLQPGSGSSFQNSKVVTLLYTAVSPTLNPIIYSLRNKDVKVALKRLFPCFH
Method in brief: as §1

UniProt Q8VGV1 = biological target: T18, UniProt Q8VGV1
T18 sequence (whole entry): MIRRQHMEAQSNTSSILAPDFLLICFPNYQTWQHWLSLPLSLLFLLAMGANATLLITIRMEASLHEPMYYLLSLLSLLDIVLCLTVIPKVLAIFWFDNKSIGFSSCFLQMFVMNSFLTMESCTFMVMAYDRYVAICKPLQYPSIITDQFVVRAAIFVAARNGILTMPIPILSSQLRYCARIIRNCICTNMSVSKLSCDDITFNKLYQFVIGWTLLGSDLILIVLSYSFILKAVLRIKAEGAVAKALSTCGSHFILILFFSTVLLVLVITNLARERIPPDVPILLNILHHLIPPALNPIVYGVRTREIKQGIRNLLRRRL
Method in brief: as §1

Measured: odorant receptor agonist call

CCCCC=O
inactive: UniProt Q8VGC6 | UniProt Q8VGJ3 | UniProt Q8VGL0 | UniProt Q8VGU3 | UniProt Q8VGV7 | UniProt Q8VGX3 | UniProt Q8VGX5
active: UniProt Q8VGW5

CCCCCCCC(C)=O
active: UniProt Q8VGC6
not listed: UniProt Q8VGW5
inactive: all other assays above
